# Measured values as given in ChEMBL document CHEMBL4011638, “Semisynthetic Flavone-Derived Antimicrobials with Therapeutic Potential against Methicillin-Resistant Staphylococcus aureus (MRSA)” (J Med Chem, 2017).
# The source made the active and inactive calls. The calls are words filed in the database; no cut-off is given here.
# Experiments:
# Staphylococcus aureus [1] = experiment: Antibacterial activity against methicillin-resistant Staphylococcus aureus DM 21455 after 24 hrs by broth microdilution method; assay type: functional; conditions: DM 21455, 24 h
# In short: (§1)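 Broth microdilution per CLSI in cation-adjusted Mueller−Hinton broth, in tubes. Compounds dissolved in H2O or DMF, then diluted in PBS to 1000 μg/mL stocks. Serial 2-fold dilutions were made, with final DMF 2.5%. Organisms were grown on TSA at 35 °C for 20 h and adjusted to ~5× 10^5 CFU/mL. Tubes were incubated at 35 °C for 24 h. MIC was the lowest concentration with no visible growth versus control. Biological replicates.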
# Bacillus cereus = experiment: Antibacterial activity against Bacillus cereus ATCC 11778 after 24 hrs by broth microdilution method; assay type: functional; conditions: ATCC 11778, 24 h
# In short: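 MIC by CLSI broth microdilution in cation-adjusted Mueller–Hinton broth, tubes. Compounds in H2O or DMF, diluted in PBS to 1000 μg/mL stocks, then serial 2-fold dilutions (final DMF 2.5%). Inoculum ~5×10^5 CFU/mL from TSA plates grown 35 °C 20 h. Incubation 35 °C 24 h; MIC = no visible growth vs control. Biological replicates.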
# Staphylococcus aureus [2] = experiment: Antibacterial activity against Staphylococcus aureus DM4001R after 24 hrs by broth microdilution method; assay type: functional; in short: as §1
# Staphylococcus aureus [3] = experiment: Antibacterial activity against methicillin-resistant Staphylococcus aureus DM 9808R after 24 hrs by broth microdilution method; assay type: functional; in short: as §1
# Staphylococcus aureus [4] = experiment: Ratio of MIC for Staphylococcus aureus ATCC 29213 after […] passages to MIC for Staphylococcus aureus ATCC 29213; assay type: functional
# In short: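 Serial passage. Initial MIC was determined against S. aureus ATCC29213 by broth microdilution. Bacteria from duplicate tubes at 0.5× MIC were diluted to ~5 × 10^5 CFU/mL for the next MIC round. Each round was incubated at 35 °C for 24 h and the fold increase in MIC recorded. Gatifloxacin and norfloxacin served as comparators. Repeated for 17 passages, biological replicates.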
# Staphylococcus aureus [5] = experiment: Antibacterial activity against methicillin-resistant Staphylococcus aureus ATCC 43300 after 24 hrs by broth microdilution method; assay type: functional; conditions: ATCC 43300, 24 h; in short: as §1
# Staphylococcus aureus [6] = experiment: Antibacterial activity against methicillin-resistant Staphylococcus aureus DB6506 after 24 hrs by broth microdilution method; assay type: functional; conditions: DB6506, 24 h; in short: as §1
# Staphylococcus aureus [7] = experiment: Antibacterial activity against methicillin-sensitive Staphylococcus aureus ATCC 29213 after 24 hrs by broth microdilution method; assay type: functional; conditions: ATCC 29213, 24 h; in short: as §1
# Staphylococcus aureus [8] = experiment: Antibacterial activity against methicillin-sensitive Staphylococcus aureus ATCC 29737 after 24 hrs by broth microdilution method; assay type: functional; conditions: ATCC 29737, 24 h; in short: as §1
# Staphylococcus aureus [9] = experiment: Antibacterial activity against methicillin-sensitive Staphylococcus aureus ATCC 6538 after 24 hrs by broth microdilution method; assay type: functional; conditions: ATCC 6538, 24 h; in short: as §1
# [10] = Ratio of HC50 for New Zealand white rabbit RBC to MIC for methicillin-sensitive Staphylococcus aureus DM4583R
# In short: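 HC50 measured on fresh New Zealand white rabbit RBCs, washed three times in PBS, at 4% v/v final. Cells were incubated with 2-fold serial dilutions (DMF final 0.5%) at 37 °C for 1 h, then centrifuged. Supernatant absorbance was read at 576 nm, with PBS as 0% and 2% Triton X-100 as 100% lysis. HC50 is the concentration lysing 50% of cells, divided by MIC from broth microdilution.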
# Staphylococcus aureus [11] = experiment: Antibacterial activity against methicillin-resistant Staphylococcus aureus DB68004 after 24 hrs by broth microdilution method; assay type: functional; conditions: DB68004, 24 h; in short: as §1
# Staphylococcus aureus [12] = experiment: Antibacterial activity against methicillin-sensitive Staphylococcus aureus DM4400R after 24 hrs by broth microdilution method; assay type: functional; in short: as §1
# Staphylococcus aureus [13] = experiment: Antibacterial activity against methicillin-resistant Staphylococcus aureus ATCC 700699 after 24 hrs by broth microdilution method; assay type: functional; conditions: ATCC 700699, 24 h; in short: as §1
# Staphylococcus aureus [14] = experiment: Antibacterial activity against methicillin-sensitive Staphylococcus aureus DM4583R after 24 hrs by broth microdilution method; assay type: functional; in short: as §1
# Staphylococcus aureus [15] = experiment: Antibacterial activity against methicillin-sensitive Staphylococcus aureus DM4299 after 24 hrs by broth microdilution method; assay type: functional; conditions: DM4299, 24 h; in short: as §1
# Staphylococcus aureus [16] = experiment: Antibacterial activity against methicillin-resistant Staphylococcus aureus BAA-38 after 24 hrs by broth microdilution method; assay type: functional; conditions: BAA-38, 24 h; in short: as §1
# Staphylococcus aureus [17] = experiment: Antibacterial activity against methicillin-resistant Staphylococcus aureus DB57964 after 24 hrs by broth microdilution method; assay type: functional; conditions: DB57964, 24 h; in short: as §1
# Staphylococcus aureus [18] = experiment: Antibacterial activity against Staphylococcus aureus ATCC 29213 infected in C57BL6 mouse keratitis model assessed as log reduction in bacterial burden at 0.5 % administered 4 times daily at 2 hrs interval for 1 day; assay type: functional
# In short: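 C57BL6 mice, 6–8 weeks, 20–30 g, four per group, anesthetized with ketamine/xylazine. Right cornea scratched (three 1 mm cuts), 10 μL of 6×10^8 CFU/mL S. aureus ATCC 29213 in PBS applied topically. From day 1, 0.5% drug in PBS (12 mM, pH 7.2) given 4 times at 2 h intervals. Corneas homogenized in 0.9% NaCl/0.25% BSA, diluted, plated in duplicate on TSA, 48 h at 35 °C.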
# Lipid bilayer = experiment: Membrane permeabilization activity in DOPE/DOPG large unilamellar liposomes assessed as leakage of calcein at 1:4 to 1:8 compound to lipid ratio by fluorescence assay
# Staphylococcus aureus [19] = experiment: Induction of plasma membrane permeability in methicillin-resistant Staphylococcus aureus DM9808R assessed as increase in fluorescence intensity at 12.5 ug/ml measured every 1 sec for 50 mins by SYTOX green dye based fluorimetric assay; assay type: functional
# In short: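 Exponential-phase MRSA DM9808R grown on TSA, washed twice and resuspended in PBS (10 mM, pH 7) to OD600 0.2. Cells were loaded with 0.3 μM SYTOX Green in the dark until fluorescence stabilized. Test samples were then added (final DMF 0.5%). Fluorescence at ex 504/em 523 nm was recorded every 1 s for 50 min. Biological replicates.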
Compound,MIC (Staphylococcus aureus [1]),MIC (Bacillus cereus),MIC (Staphylococcus aureus [2]),MIC (Staphylococcus aureus [3]),further results
CCN(CC)CCOc1cc(O)c2c(=O)c(OCCN(CC)CC)c(-c3ccc(OC)cc3)oc2c1CC=C(C)C,50 µg/mL,> 50 µg/mL,50 µg/mL,> 50 µg/mL,
COc1ccc(-c2oc3c(CC=C(C)C)c(OCCCCN(C)C)cc(O)c3c(=O)c2OCCCCN(C)C)cc1,12.5 µg/mL,25 µg/mL,25 µg/mL,12.5 µg/mL,
CCN(CC)CCCCCCOc1cc(O)c2c(=O)c(OCCCCCCN(CC)CC)c(-c3ccc(OC)cc3)oc2c1CC=C(C)C,3.13 µg/mL,12.5 µg/mL,6.25 µg/mL,3.13 µg/mL,
COc1c(N2CCNC(C)C2)c(F)cc2c(=O)c(C(=O)O)cn(C3CC3)c12 (stereo not drawn) [GATIFLOXACIN],,,,,Ratio (Staphylococcus aureus [4]): 64
CC(C)(C)c1cc(C(C)(C)C)c2[nH]c(C(C)(C)C)c(C[C@H](NC(=O)[C@@H](N)CCCNC(=N)N)C(=O)N[C@@H](CCCNC(=N)N)C(=O)NCCc3ccccc3)c2c1 [LTX-109],,,,,MIC (Staphylococcus aureus [5]): 4 µg/mL; MIC (Staphylococcus aureus [6]): 4 µg/mL; MIC (Staphylococcus aureus [7]): 4 µg/mL; MIC (Staphylococcus aureus [8]): 4 µg/mL; MIC (Staphylococcus aureus [9]): 4 µg/mL; Ratio [10]: 44; MIC (Staphylococcus aureus [11]): 4 µg/mL; MIC (Staphylococcus aureus [12]): 4 µg/mL; MIC (Staphylococcus aureus [13]): 4 µg/mL; MIC (Staphylococcus aureus [14]): 4 µg/mL; MIC (Staphylococcus aureus [15]): 4 µg/mL; MIC (Staphylococcus aureus [16]): 4 µg/mL; MIC (Staphylococcus aureus [17]): 4 µg/mL
CCn1cc(C(=O)O)c(=O)c2cc(F)c(N3CCNCC3)cc21 [NORFLOXACIN],,,,,Ratio (Staphylococcus aureus [4]): 128
C[C@H]1COc2c(N3CCN(C)CC3)c(F)cc3c(=O)c(C(=O)O)cn1c23,,,,,Activity (Staphylococcus aureus [18]): Active
COC(=O)[C@H](CCCCN)NC(=O)COc1cc(O)c2c(=O)c(OCC(=O)N[C@@H](CCCCN)C(=O)OC)c(-c3ccc(OC)cc3)oc2c1CC=C(C)C,32.5 µM,32.5 µM,32.5 µM,32.5 µM,Activity (Lipid bilayer): 30%; Activity (Staphylococcus aureus [19]): Active
CCN(CC)CCCCCCCCOc1cc(O)c2c(=O)c(OCCCCCCCCN(CC)CC)c(-c3ccc(OC)cc3)oc2c1CC=C(C)C,> 50 µg/mL,> 50 µg/mL,> 50 µg/mL,> 50 µg/mL,
